For orientation: MIC means the lowest concentration that inhibits growth of the organism. A word on the GI50: it is the concentration that inhibits growth by half. Higher therefore signals lower sensitivity of the cells.

In ChEMBL document CHEMBL1806381, “Unprecedented C-2 arylation of indole with diazonium salts: Syntheses of 2,3-disubstituted indoles and their antimicrobial activity” (Bioorg Med Chem Lett, 2011) one finds MIC and GI50 data, which are given here for 22 molecules.

Values after ≈ are worked out from the molar mass of the structure shown.

Data set [1] concerns Staphylococcus aureus. The data set can be described thus: Antimicrobial activity against methicillin-susceptible Staphylococcus aureus ATCC 29213 assessed as growth inhibition after 18 hrs by MTT assay. Conditions: ATCC 29213, 18 h. In kind it is functional. In a few lines:
(§1)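 Bacterial suspensions were adjusted to about 5×10^5 CFU/mL and treated with compounds in 2-fold serial dilutions. They were incubated for 18 h as ATCC recommends. Viability was read by MTT because the compounds are coloured.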
On the technique in general: Tetrazolium assays rely on reduction of a dye to a coloured formazan, in cell work by metabolically active cells.

The test system of data set [2] is Staphylococcus aureus. Put plainly: Antimicrobial activity against methicillin-resistant Staphylococcus aureus BAA-44 assessed as growth inhibition after 18 hrs by MTT assay. Conditions: BAA-44, 18 h. It is filed as functional. The essentials: (§2)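 Bacterial suspensions adjusted to ~5×10^5 CFU/mL, treated with compounds in 2-fold serial dilutions, incubated per ATCC recommendations for 18 h. Viability read by MTT method, used because the compounds are coloured.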

The next data set has as its system Enterococcus faecalis. Put plainly: Antimicrobial activity against low-level vancomycin-resistant Enterococcus faecalis ATCC 51299 assessed as growth inhibition after 18 hrs by MTT assay. It is filed as functional. Conditions: ATCC 51299, 18 h. The essentials: as §2
For another data set, the system named is Pseudomonas aeruginosa. Put plainly: Antimicrobial activity against Pseudomonas aeruginosa ATCC 27853 assessed as growth inhibition after 18 hrs by MTT assay. It is filed as functional. Conditions: ATCC 27853, 18 h. The essentials:
as §1

For a further data set, the system named is Acinetobacter baumannii. Put plainly: Antimicrobial activity against Acinetobacter baumannii ATCC 15151 assessed as growth inhibition after 18 hrs by MTT assay. It is filed as functional. Conditions: ATCC 15151, 18 h. In a few lines:
as §1

Another data set concerns Candida albicans. Put plainly: Antimicrobial activity against Candida albicans ATCC 26555 assessed as growth inhibition after 18 hrs by MTT assay. In kind it is functional. Conditions: ATCC 26555, 18 h.
Data set [3] can be described thus: Antiproliferative activity against human HeLa cells after 72 hrs by MTT assay. It is filed as cell-based.

With `Clc1ccc(/N=N/c2c[nH]c3ccccc23)cc1`, the MIC in the data set with Staphylococcus aureus [1] was 12.5 µM (≈ 3.2 µg/mL); in the data set on Staphylococcus aureus [2], 12.5 µM (≈ 3.2 µg/mL); in the data set with Enterococcus faecalis it was 25 µM (≈ 6.39 µg/mL); with Pseudomonas aeruginosa, more than 100 µM; with Acinetobacter baumannii, more than 100 µM; with Candida albicans it was 12.5 µM (≈ 3.2 µg/mL). In data set [3], this molecule registered a GI50 at 72 h of 23 µM.

`COc1ccc(/N=N/c2c(-c3ccc(OC)cc3)[nH]c3ccccc23)cc1`: the MIC with Staphylococcus aureus [1] is 3.1 µM (≈ 1.11 µg/mL); in the data set on Staphylococcus aureus [2], 50 µM (≈ 17.9 µg/mL); in the data set on Enterococcus faecalis, more than 100 µM; in the data set with Pseudomonas aeruginosa, more than 100 µM; in the data set on Acinetobacter baumannii, more than 100 µM; with Candida albicans it was more than 100 µM. Also, in data set [3], the GI50 at 72 h worked out at 23 µM.

As for `Clc1ccc(Oc2c(-c3ccc(Cl)cc3)[nH]c3ccccc23)cc1`, the MIC with Staphylococcus aureus [1] was 1.6 µM (≈ 0.567 µg/mL); in the data set with Staphylococcus aureus [2], 3.1 µM (≈ 1.1 µg/mL); with Enterococcus faecalis it was 12.5 µM (≈ 4.43 µg/mL); in the data set with Pseudomonas aeruginosa it was more than 100 µM; in the data set on Acinetobacter baumannii it was more than 100 µM; in the data set on Candida albicans, more than 100 µM. The GI50 at 72 h in data set [3] was 9 µM.

As to `Clc1ccc(/C=C/c2[nH]c3ccccc3c2/C=C/c2ccc(Cl)cc2)cc1`, the MIC in the data set on Staphylococcus aureus [1], in the data set with Staphylococcus aureus [2], in the data set on Enterococcus faecalis, in the data set on Pseudomonas aeruginosa, with Acinetobacter baumannii and in the data set with Candida albicans was more than 100 µM throughout. Besides, the 50% growth inhibitory concentration (GI50) at 72 h in data set [3] is 69 µM.

Take `Clc1ccc(Sc2c(-c3ccc(Br)cc3)[nH]c3ccccc23)cc1`: the MIC with Staphylococcus aureus [1] was 1.6 µM (≈ 0.664 µg/mL); in the data set with Staphylococcus aureus [2] it was 3.1 µM (≈ 1.29 µg/mL); with Enterococcus faecalis, 3.1 µM (≈ 1.29 µg/mL); in the data set on Pseudomonas aeruginosa, more than 100 µM; in the data set on Acinetobacter baumannii it was more than 100 µM; with Candida albicans, more than 100 µM. In data set [3], this molecule displayed a GI50 at 72 h of 12 µM.

As to `Brc1ccc(/N=N/c2c[nH]c3ccccc23)cc1`, the MIC in the data set on Staphylococcus aureus [1] was 6.3 µM (≈ 1.89 µg/mL); with Staphylococcus aureus [2], 6.3 µM (≈ 1.89 µg/mL); with Enterococcus faecalis, 12.5 µM (≈ 3.75 µg/mL); in the data set with Pseudomonas aeruginosa it was more than 100 µM; in the data set with Acinetobacter baumannii it was more than 100 µM; in the data set on Candida albicans, 25 µM (≈ 7.5 µg/mL). Further, the GI50 at 72 h in data set [3] came to 49 µM.

Regarding `Clc1ccc(/C=C/c2c[nH]c3ccccc23)cc1`, the MIC in the data set on Staphylococcus aureus [1] was 25 µM (≈ 6.34 µg/mL); with Staphylococcus aureus [2], more than 100 µM; in the data set with Enterococcus faecalis, more than 100 µM; with Pseudomonas aeruginosa, more than 100 µM; with Acinetobacter baumannii it was more than 100 µM; in the data set with Candida albicans, more than 100 µM. This molecule had a GI50 at 72 h in data set [3] of 64 µM.

For the molecule `Brc1ccc(/N=N/c2c(-c3ccc(Br)cc3)[nH]c3ccccc23)cc1`, the MIC in the data set with Staphylococcus aureus [1] is 6.3 µM (≈ 2.87 µg/mL); in the data set on Staphylococcus aureus [2], 12.5 µM (≈ 5.69 µg/mL); with Enterococcus faecalis, 6.3 µM (≈ 2.87 µg/mL); with Pseudomonas aeruginosa it was more than 100 µM; in the data set on Acinetobacter baumannii it was more than 100 µM; in the data set with Candida albicans, more than 100 µM. In addition, in data set [3], halving of growth (GI50 at 72 h) required 9 µM.

As for `Fc1ccc2[nH]c(-c3ccc(Cl)cc3)c(Oc3ccc(Cl)cc3)c2c1`, the MIC is 1.6 µM (≈ 0.596 µg/mL) in the data set with Staphylococcus aureus [1]; 1.6 µM (≈ 0.596 µg/mL) with Staphylococcus aureus [2]; 6.3 µM (≈ 2.35 µg/mL) in the data set on Enterococcus faecalis; more than 100 µM with Pseudomonas aeruginosa; more than 100 µM in the data set on Acinetobacter baumannii; more than 100 µM with Candida albicans. Besides, in data set [3], growth was halved (GI50 at 72 h) at 13 µM.

`Clc1ccc(-c2cc3ccccc3[nH]2)cc1`: the MIC with Staphylococcus aureus [1], with Staphylococcus aureus [2], in the data set with Enterococcus faecalis, with Pseudomonas aeruginosa, with Acinetobacter baumannii and with Candida albicans was more than 100 µM in each case. The GI50 at 72 h in data set [3] is more than 100 µM.

Turning to `Clc1ccc(Sc2c(-c3ccc(Cl)cc3)[nH]c3ccc(Cl)cc23)cc1`, the MIC in the data set on Staphylococcus aureus [1] is 1.6 µM (≈ 0.648 µg/mL); in the data set with Staphylococcus aureus [2] it was 1.3 µM (≈ 0.526 µg/mL); in the data set on Enterococcus faecalis it was 6.3 µM (≈ 2.55 µg/mL); in the data set on Pseudomonas aeruginosa, more than 100 µM; with Acinetobacter baumannii, more than 100 µM; in the data set on Candida albicans, more than 100 µM. The molecule further displayed a GI50 at 72 h in data set [3] of 8 µM.

As for `Fc1cccc2c(Oc3ccc(Cl)cc3)c(-c3ccc(Cl)cc3)[nH]c12`, the MIC in the data set with Staphylococcus aureus [1] was 1.6 µM (≈ 0.596 µg/mL); with Staphylococcus aureus [2], 1.3 µM (≈ 0.484 µg/mL); with Enterococcus faecalis it was 3.1 µM (≈ 1.15 µg/mL); in the data set on Pseudomonas aeruginosa, more than 100 µM; in the data set on Acinetobacter baumannii, more than 100 µM; in the data set on Candida albicans, more than 100 µM. In data set [3], the 50% growth inhibitory concentration (GI50) at 72 h was determined as 13 µM.

For `Clc1ccc(Oc2c(-c3ccc(Cl)cc3)[nH]c3ccc(Br)cc23)cc1`, the minimal inhibitory concentration (MIC) was 3.1 µM (≈ 1.34 µg/mL) in the data set on Staphylococcus aureus [1]; 3.1 µM (≈ 1.34 µg/mL) in the data set with Staphylococcus aureus [2]; 12.5 µM (≈ 5.41 µg/mL) in the data set with Enterococcus faecalis; more than 100 µM with Pseudomonas aeruginosa; more than 100 µM in the data set with Acinetobacter baumannii; more than 100 µM with Candida albicans. The molecule also yielded a GI50 at 72 h in data set [3] of 3 µM.

Turning to `Clc1ccc(-c2cc3[nH]c4ccccc4c3cc2-c2ccc(Cl)cc2)cc1`, the MIC with Staphylococcus aureus [1], in the data set with Staphylococcus aureus [2], with Enterococcus faecalis, in the data set on Pseudomonas aeruginosa, with Acinetobacter baumannii and in the data set on Candida albicans was more than 100 µM throughout. For the same molecule, in data set [3], the GI50 at 72 h was 16 µM.

Consider `Clc1ccc(Sc2c(-c3ccc(Cl)cc3)[nH]c3ccccc23)cc1`, for which the MIC in the data set on Staphylococcus aureus [1] is 1.6 µM (≈ 0.592 µg/mL); in the data set with Staphylococcus aureus [2] it was 3.1 µM (≈ 1.15 µg/mL); with Enterococcus faecalis, 3.1 µM (≈ 1.15 µg/mL); in the data set with Pseudomonas aeruginosa, more than 100 µM; in the data set with Acinetobacter baumannii, more than 100 µM; in the data set with Candida albicans, more than 100 µM. Besides, it took 6 µM to inhibit growth in data set [3] by half (GI50 at 72 h).

For `CN[C@H](CC(C)C)C(=O)N[C@H]1C(=O)N[C@@H](CC(N)=O)C(=O)N[C@H]2C(=O)N[C@H]3C(=O)N[C@H](C(=O)N[C@H](C(=O)O)c4cc(O)cc(O)c4-c4cc3ccc4O)[C@H](O)c3ccc(c(Cl)c3)Oc3cc2cc(c3O[C@@H]2O[C@H](CO)[C@@H](O)[C@H](O)[C@H]2O[C@H]2C[C@](C)(N)[C@H](O)[C@H](C)O2)Oc2ccc(cc2Cl)[C@H]1O` [VANCOMYCIN], the MIC in the data set on Staphylococcus aureus [1] turned out to be 2.8 µM (≈ 4.06 µg/mL); in the data set with Staphylococcus aureus [2], 2.8 µM (≈ 4.06 µg/mL); in the data set on Enterococcus faecalis, 86.3 µM (≈ 125 µg/mL).

As for `Clc1ccc(Oc2c(-c3ccc(Cl)cc3)[nH]c3ccc(Cl)cc23)cc1`, the MIC with Staphylococcus aureus [1] is 1.6 µM (≈ 0.622 µg/mL); in the data set with Staphylococcus aureus [2], 0.6 µM (≈ 0.233 µg/mL); in the data set on Enterococcus faecalis, 12.5 µM (≈ 4.86 µg/mL); in the data set with Pseudomonas aeruginosa, more than 100 µM; in the data set with Acinetobacter baumannii, more than 100 µM; with Candida albicans it was more than 100 µM. Further, growth in data set [3] was halved (GI50 at 72 h) at 8 µM.

In the case of `O=S(=O)(c1ccc(Cl)cc1)c1c(-c2ccc(Cl)cc2)[nH]c2ccccc12`, the minimum inhibitory concentration (MIC) in the data set on Staphylococcus aureus [1], in the data set on Staphylococcus aureus [2], in the data set with Enterococcus faecalis, with Pseudomonas aeruginosa, in the data set on Acinetobacter baumannii and in the data set with Candida albicans was more than 100 µM in each case. The molecule also displayed a GI50 at 72 h in data set [3] of 14 µM.

On to `COc1ccc2[nH]c(-c3ccc(Cl)cc3)c(Oc3ccc(Cl)cc3)c2c1`, for which the MIC in the data set with Staphylococcus aureus [1] was 12.5 µM (≈ 4.8 µg/mL); in the data set with Staphylococcus aureus [2] it was 6.3 µM (≈ 2.42 µg/mL); in the data set on Enterococcus faecalis, 25 µM (≈ 9.61 µg/mL); in the data set on Pseudomonas aeruginosa, more than 100 µM; with Acinetobacter baumannii it was more than 100 µM; in the data set on Candida albicans it was more than 100 µM. In addition, in data set [3], growth was halved (GI50 at 72 h) at 24 µM.

Consider `O=C(c1ccc(Cl)cc1)c1c(-c2ccc(Cl)cc2)[nH]c2ccccc12`, for which the MIC in the data set with Staphylococcus aureus [1], in the data set on Staphylococcus aureus [2], with Enterococcus faecalis, in the data set with Pseudomonas aeruginosa, with Acinetobacter baumannii and with Candida albicans was more than 100 µM in each case. Moreover, growth in data set [3] was halved (GI50 at 72 h) at 19 µM.

Regarding `Clc1ccc(/N=N/c2c(-c3ccc(Br)cc3)[nH]c3ccccc23)cc1`, the MIC in the data set on Staphylococcus aureus [1] was 6.3 µM (≈ 2.59 µg/mL); in the data set with Staphylococcus aureus [2] it was 6.3 µM (≈ 2.59 µg/mL); with Enterococcus faecalis, 6.3 µM (≈ 2.59 µg/mL); in the data set on Pseudomonas aeruginosa, more than 100 µM; in the data set with Acinetobacter baumannii it was more than 100 µM; in the data set with Candida albicans, more than 100 µM. In data set [3], this molecule came in with a GI50 at 72 h of 13 µM.

For the molecule `CC1(C)S[C@@H]2[C@H](NC(=O)Cc3ccccc3)C(=O)N2[C@H]1C(=O)O` [PENICILLIN G], the MIC in the data set with Staphylococcus aureus [1] was 23.9 µM (≈ 7.99 µg/mL); with Staphylococcus aureus [2], more than 100 µM; in the data set on Enterococcus faecalis it was 11.9 µM (≈ 3.98 µg/mL).
